Reference: ChEMBL document CHEMBL4257443, “The discovery of a potent Nav1.3 inhibitor with good oral pharmacokinetics” (Medchemcomm, 2017)
The source made the active and inactive calls. No cut-off for these calls is given here.

Columns and labels:
[1] = Lipophilicity, log D of the compound; format: physicochemical; conditions: octanol/water
[2] = target: T1, Sodium channel protein type 3 subunit alpha (Homo sapiens, UniProt Q9NY46); assay: Inhibition of human NaV1.3 expressed in HEK cells by electrophysiological method; format: cell-based
T1 sequence (Q9NY46 whole entry): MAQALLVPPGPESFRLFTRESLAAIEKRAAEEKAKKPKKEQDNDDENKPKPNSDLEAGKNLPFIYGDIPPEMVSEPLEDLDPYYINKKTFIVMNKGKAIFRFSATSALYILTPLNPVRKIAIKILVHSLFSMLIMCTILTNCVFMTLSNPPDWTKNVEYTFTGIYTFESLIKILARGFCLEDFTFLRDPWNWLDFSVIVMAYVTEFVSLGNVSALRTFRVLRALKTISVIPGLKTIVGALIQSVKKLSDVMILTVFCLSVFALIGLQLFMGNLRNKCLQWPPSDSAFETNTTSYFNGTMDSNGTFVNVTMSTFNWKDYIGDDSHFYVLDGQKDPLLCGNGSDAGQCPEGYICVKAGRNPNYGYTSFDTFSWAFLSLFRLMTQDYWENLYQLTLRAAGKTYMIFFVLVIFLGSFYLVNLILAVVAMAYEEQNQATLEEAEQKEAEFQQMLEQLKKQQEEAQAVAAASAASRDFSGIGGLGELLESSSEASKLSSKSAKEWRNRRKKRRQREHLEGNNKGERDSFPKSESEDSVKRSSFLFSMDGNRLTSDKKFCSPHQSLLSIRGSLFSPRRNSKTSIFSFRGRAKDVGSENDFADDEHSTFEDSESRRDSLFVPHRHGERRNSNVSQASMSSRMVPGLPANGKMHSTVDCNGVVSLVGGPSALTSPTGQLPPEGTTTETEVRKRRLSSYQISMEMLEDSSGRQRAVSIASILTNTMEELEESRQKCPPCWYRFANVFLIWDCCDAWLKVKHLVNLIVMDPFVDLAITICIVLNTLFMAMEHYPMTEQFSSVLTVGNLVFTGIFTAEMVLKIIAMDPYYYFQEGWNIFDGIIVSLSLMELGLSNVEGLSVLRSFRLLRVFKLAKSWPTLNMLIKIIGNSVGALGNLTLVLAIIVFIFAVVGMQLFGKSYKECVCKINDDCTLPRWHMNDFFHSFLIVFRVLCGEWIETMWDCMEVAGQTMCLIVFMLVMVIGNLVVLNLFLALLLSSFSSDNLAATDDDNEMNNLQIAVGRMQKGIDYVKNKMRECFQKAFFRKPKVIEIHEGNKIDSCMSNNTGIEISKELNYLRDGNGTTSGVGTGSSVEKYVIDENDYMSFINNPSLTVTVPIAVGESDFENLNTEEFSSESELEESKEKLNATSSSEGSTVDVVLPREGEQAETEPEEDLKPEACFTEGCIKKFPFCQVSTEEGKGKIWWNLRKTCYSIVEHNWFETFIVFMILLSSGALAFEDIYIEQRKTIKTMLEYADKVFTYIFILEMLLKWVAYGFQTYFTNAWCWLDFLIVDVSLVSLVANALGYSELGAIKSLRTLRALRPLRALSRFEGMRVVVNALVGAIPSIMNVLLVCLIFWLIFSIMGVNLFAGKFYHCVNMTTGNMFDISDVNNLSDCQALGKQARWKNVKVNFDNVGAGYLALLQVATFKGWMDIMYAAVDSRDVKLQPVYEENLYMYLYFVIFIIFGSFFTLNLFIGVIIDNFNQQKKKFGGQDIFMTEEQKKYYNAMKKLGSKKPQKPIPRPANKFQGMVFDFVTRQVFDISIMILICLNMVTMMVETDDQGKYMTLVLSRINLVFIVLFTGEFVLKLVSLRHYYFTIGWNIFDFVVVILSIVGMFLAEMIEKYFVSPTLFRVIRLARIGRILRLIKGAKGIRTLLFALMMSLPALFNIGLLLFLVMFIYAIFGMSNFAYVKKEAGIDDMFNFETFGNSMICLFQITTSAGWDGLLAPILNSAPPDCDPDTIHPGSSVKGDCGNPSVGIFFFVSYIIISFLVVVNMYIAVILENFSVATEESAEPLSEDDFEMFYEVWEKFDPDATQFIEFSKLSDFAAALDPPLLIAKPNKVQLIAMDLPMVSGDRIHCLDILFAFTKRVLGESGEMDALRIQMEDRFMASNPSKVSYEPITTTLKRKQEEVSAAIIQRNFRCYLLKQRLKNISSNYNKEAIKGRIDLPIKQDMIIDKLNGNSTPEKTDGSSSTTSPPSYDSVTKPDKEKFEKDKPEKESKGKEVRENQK

[3] = target: T1, Sodium channel protein type 3 subunit alpha; assay: Inhibition of NaV1.3 (unknown origin) expressed in HEK293 cells by CC2-DMPE/DiSBAC2(3) dye-based FRET assay; format: cell-based
[4] = test system: Rattus norvegicus; assay: Antipain activity in tibial nerve transection surgery model of rat assessed as reduction of noxious pinch evoked activity at 9 to 18 mg/kg administered as iv bolus dose measured every 15 mins for 30 mins; format: functional, organism-based
Procedure, shortened: (§1)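 Rats given tibial nerve transection 2 to 3 weeks before recording. Anaesthesia with isoflurane (5% in O2) in a stereotaxic frame, body temperature held at 37 °C, and laminectomy to expose spinal segments L4-5. After stable baseline responses, compound given as IV bolus; evoked activity assessed every 15 min for up to 30 min per dose. Randomised, blinded dosing. Dry blood spots taken for plasma exposure.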

[5] = test system: Rattus norvegicus; assay: Antipain activity in tibial nerve transection surgery model of rat assessed as reduction of innocuous brush evoked activity at 9 to 18 mg/kg administered as iv bolus dose measured every 15 mins for 30 mins; format: functional, organism-based; procedure, shortened: as §1
[6] = test system: Rattus norvegicus; assay: Antipain activity in tibial nerve transection surgery model of rat assessed as reduction of heat evoked activity at 9 to 18 mg/kg administered as iv bolus dose measured every 15 mins for 30 mins; format: functional, organism-based; procedure, shortened: as §1
[7] = test system: Rattus norvegicus; assay: Antipain activity in tibial nerve transection surgery model of rat assessed as reduction of mechanical punctate stimuli evoked activity at 9 to 18 mg/kg administered as iv bolus dose measured every 15 mins for 30 mins; format: functional, organism-based; procedure, shortened: as §1
[8] = Dissociation constant, pKa of compound; format: physicochemical
[9] = Clearance in dog liver microsomes; format: ADME, Canis lupus familiaris, microsome; conditions: read-out: CLH
[10] = Clearance in cynomolgus monkey liver microsomes; format: ADME, Macaca fascicularis, microsome; conditions: read-out: CLH
[11] = Clearance in rat; format: ADME, organism-based; conditions: in vivo
[12] = target: Sodium channel protein type 2 subunit alpha (Homo sapiens, UniProt Q99250); assay: Inhibition of human NaV1.2
[13] = Fraction unbound in rat plasma; format: ADME, cell-free
[14] = Aqueous solubility of compound; format: physicochemical; conditions: buffer
[15] = target: Sodium channel protein type 10 subunit alpha (Homo sapiens, UniProt Q9Y5Y9); assay: Inhibition of human NaV1.8
[16] = Clearance in rat liver microsomes; format: ADME, microsome; conditions: read-out: CLH
[17] = Clearance in human liver microsomes; format: ADME, microsome; conditions: read-out: CLH
[18] = Oral bioavailability in rat; format: ADME, organism-based; conditions: in vivo
[19] = target: Sodium channel protein type 9 subunit alpha (Homo sapiens, UniProt Q15858); assay: Inhibition of human NaV1.7
[20] = target: Voltage-gated inwardly rectifying potassium channel KCNH2 (Homo sapiens, UniProt Q12809); assay: Inhibition of human ERG
Chain of Voltage-gated inwardly rectifying potassium channel KCNH2 (Q12809 whole entry): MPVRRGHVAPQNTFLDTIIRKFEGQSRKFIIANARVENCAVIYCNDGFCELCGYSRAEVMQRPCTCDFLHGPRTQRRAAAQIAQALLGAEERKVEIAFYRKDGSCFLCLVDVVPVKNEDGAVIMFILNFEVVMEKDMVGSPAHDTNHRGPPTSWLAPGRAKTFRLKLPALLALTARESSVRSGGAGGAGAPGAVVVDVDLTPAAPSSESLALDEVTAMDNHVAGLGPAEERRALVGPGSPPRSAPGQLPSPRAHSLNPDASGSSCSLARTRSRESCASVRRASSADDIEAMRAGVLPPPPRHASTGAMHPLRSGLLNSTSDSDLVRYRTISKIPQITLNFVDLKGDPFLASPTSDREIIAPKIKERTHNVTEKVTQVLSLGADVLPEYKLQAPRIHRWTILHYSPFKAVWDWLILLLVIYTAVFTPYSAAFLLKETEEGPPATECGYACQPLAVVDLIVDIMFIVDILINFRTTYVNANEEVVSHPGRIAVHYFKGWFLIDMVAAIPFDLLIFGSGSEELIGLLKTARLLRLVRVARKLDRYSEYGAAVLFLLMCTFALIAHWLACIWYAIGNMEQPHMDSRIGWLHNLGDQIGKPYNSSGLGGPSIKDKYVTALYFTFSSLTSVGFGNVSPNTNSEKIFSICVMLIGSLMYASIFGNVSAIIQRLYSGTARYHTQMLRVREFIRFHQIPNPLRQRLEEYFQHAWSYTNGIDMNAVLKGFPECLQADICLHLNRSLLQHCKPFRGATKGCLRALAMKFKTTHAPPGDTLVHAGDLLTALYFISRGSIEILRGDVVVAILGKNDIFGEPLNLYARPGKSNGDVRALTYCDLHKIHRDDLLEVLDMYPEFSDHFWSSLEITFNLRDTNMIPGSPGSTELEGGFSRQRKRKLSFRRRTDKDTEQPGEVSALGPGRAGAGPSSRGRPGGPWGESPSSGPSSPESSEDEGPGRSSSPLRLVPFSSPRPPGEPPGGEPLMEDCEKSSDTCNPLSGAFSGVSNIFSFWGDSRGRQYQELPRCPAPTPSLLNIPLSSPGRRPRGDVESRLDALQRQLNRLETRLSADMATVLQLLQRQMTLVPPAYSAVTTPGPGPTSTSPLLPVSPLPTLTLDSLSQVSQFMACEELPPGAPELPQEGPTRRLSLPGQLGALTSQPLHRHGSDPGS

[21] = test system: MDR1; assay: Efflux ratio of permeability across basolateral to apical over apical to basolateral side in RRCK cells expressing MDR1; format: ADME, cell-based, Canis lupus familiaris, MDCKII-LE; conditions: dog, MDCK-MDR1
[22] = Elimination half life in rat; format: ADME, organism-based; conditions: in vivo, read-out: beta t1/2 (converted)
[23] = Volume of distribution in rat; format: ADME, organism-based; conditions: in vivo
[24] = target: CYP3A4 (Homo sapiens, UniProt P08684); assay: Inhibition of CYP3A4 (unknown origin) at 3 uM by high throughput assay relative to control; format: ADME
Chain of CYP3A4 (P08684 whole entry): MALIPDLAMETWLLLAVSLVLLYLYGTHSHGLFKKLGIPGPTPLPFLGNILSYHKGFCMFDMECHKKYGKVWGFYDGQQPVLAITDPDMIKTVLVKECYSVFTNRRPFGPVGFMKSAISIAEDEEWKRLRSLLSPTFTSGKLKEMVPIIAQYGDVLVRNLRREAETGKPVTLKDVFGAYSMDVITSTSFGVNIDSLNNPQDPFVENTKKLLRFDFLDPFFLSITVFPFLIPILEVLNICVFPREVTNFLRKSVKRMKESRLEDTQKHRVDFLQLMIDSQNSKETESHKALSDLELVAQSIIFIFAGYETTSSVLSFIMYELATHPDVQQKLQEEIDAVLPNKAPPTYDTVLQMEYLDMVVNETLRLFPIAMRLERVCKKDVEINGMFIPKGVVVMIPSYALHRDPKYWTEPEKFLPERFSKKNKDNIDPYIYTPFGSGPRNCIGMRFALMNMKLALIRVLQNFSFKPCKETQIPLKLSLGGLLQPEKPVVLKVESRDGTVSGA

[25] = target: Sodium channel protein type 1 subunit alpha (Homo sapiens, UniProt P35498); assay: Inhibition of human NaV1.1
[26] = target: CYP2C9 (Homo sapiens, UniProt P11712); assay: Inhibition of CYP2C9 (unknown origin) at 3 uM by high throughput assay relative to control; format: ADME
Chain of CYP2C9 (P11712 whole entry): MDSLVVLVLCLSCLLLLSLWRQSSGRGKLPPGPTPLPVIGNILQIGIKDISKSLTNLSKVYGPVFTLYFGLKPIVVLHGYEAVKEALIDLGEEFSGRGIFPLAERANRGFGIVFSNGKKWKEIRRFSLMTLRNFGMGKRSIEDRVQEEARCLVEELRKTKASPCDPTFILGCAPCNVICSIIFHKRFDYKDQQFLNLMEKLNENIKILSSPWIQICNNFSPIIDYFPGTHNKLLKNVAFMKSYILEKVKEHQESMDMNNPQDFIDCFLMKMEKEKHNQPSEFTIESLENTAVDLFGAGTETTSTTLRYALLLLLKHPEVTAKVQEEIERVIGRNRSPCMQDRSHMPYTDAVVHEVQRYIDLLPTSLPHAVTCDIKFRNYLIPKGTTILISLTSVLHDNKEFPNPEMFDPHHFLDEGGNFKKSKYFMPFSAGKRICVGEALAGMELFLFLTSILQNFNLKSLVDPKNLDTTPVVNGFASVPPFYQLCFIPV

[27] = test system: Rattus norvegicus; assay: Toxicity in rat assessed as decrease in core body temperature at 100 to 500 mg/kg, po; format: organism-based; conditions: in vivo
[28] = test system: Tibial nerve; assay: Effect on ongoing nerve activity in rat skin-tibial nerve at 0.01 to 1 uM; format: functional, tissue-based
Procedure, shortened: (§2)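 Compound was applied to the isolated skin-tibial nerve preparation at 0.01, 0.03, 0.1, 0.3 and 1 µM. Heat-evoked afferent firing and ongoing nerve activity were recorded.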

[29] = Protein binding in rat plasma by equilibrium dialysis method; format: ADME, cell-free; conditions: read-out: PPB (converted)
Procedure, shortened: (§3)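 Plasma protein binding measured by equilibrium dialysis.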

[30] = target: Sodium channel protein type 8 subunit alpha (Homo sapiens, UniProt Q9UQD0); assay: Inhibition of human NaV1.6
[31] = test system: Rattus norvegicus; assay: Toxicity in rat assessed as increase in blood pressure at 100 to 500 mg/kg, po; format: organism-based; conditions: in vivo
[32] = Ratio of drug level in cynomolgus monkey treated with (2-(4-(3-chloro-4-(trifluoromethoxy)benzylcarbamoyl)-2-fluorophenylsulfonylimino)thiazol-3(2H)-yl)methyl dihydrogen phosphate at 30 mg/kg to IC50 for cynomolgus monkey NaV1.3; format: ADME, organism-based, Macaca fascicularis; conditions: in vivo
[33] = target: Sodium channel protein type 5 subunit alpha (Homo sapiens, UniProt Q14524); assay: Inhibition of human NaV1.5
[34] = Protein binding in human plasma by equilibrium dialysis method; format: ADME, cell-free; conditions: read-out: PPB (converted); procedure, shortened: as §3
[35] = Ratio of drug level in tibial nerve transection surgery model of rat treated with (2-(4-(3-chloro-4-(trifluoromethoxy)benzylcarbamoyl)-2-fluorophenylsulfonylimino)thiazol-3(2H)-yl)methyl dihydrogen phosphate at 3 to 10 mg/kg administered as iv bolus dose to IC50 for rat NaV1.3; format: ADME, organism-based; conditions: in vivo
[36] = test system: Tibial nerve; assay: Effect on heat evoked afferent firing in rat skin-tibial nerve at 0.01 to 1 uM; format: functional, tissue-based; procedure, shortened: as §2
[37] = Ratio of drug level in rat at 100 mg/kg, po to IC50 for rat NaV1.3; format: ADME, organism-based; conditions: in vivo
[38] = Protein binding in dog plasma; format: ADME, cell-free, Canis lupus familiaris; conditions: read-out: PPB
[39] = test system: Rattus norvegicus; assay: Toxicity in rat assessed as decrease in heart rate at 100 to 500 mg/kg, po; format: organism-based; conditions: in vivo

## O=C(NCc1ccc(OC(F)(F)F)c(Cl)c1)c1ccc(S(=O)(=O)Nc2ncc(F)cn2)c(F)c1
[1]
  logD: 2.1
[2]
  IC50: 993 nM

## O=S(=O)(CCc1ccc(C(F)(F)F)cc1)c1ccc(S(=O)(=O)Nc2nccs2)cc1
[2]
  IC50: 155 nM

## O=C(COc1ccc(F)cc1)N1CCc2cc(S(=O)(=O)Nc3nccs3)ccc21
[1]
  logD: 1.8
[2]
  IC50: 2510 nM

## O=C1[C@@H](N2CC[C@H](c3cc(Cl)cc(Cl)c3)C2)CCN1c1ccc(S(=O)(=O)Nc2nccs2)cc1
[3]
  IC50: < 2000 nM

## CC(C)C[C@H](CN)CC(=O)O
[4]
  Activity: Active
[5]
  Activity: Active
[6]
  Activity: Active
[7]
  Activity: Active

## O=S(=O)(Nc1ncns1)c1ccc(OCc2ccc(OC(F)(F)F)c(Cl)c2)cc1
[8]
  pKa: 4.1
[9]
  microsomal CLint: < 18 µL/min/mg
[10]
  microsomal CLint: < 32 µL/min/mg
[11]
  clearance: 2 mL/min/kg
[12]
  IC50: 2760 nM
[13]
  fraction unbound: 0.00024
[14]
  solubility: 99 µM
[15]
  IC50: 15100 nM
[16]
  microsomal CLint: < 14 µL/min/mg
[1]
  logD: 2.65
[17]
  microsomal CLint: 15 µL/min/mg
[18]
  bioavailability: 73%
[19]
  IC50: 5100 nM
[20]
  IC50: > 10000 nM
[21]
  efflux ratio: 1
[22]
  half-life: 7 h
[2]
  IC50: 22 nM
[23]
  Vd: 1 L/kg
[24]
  inhibition at 3 µM: 75%
[25]
  IC50: 455 nM
[26]
  inhibition at 3 µM: 85%

## O=S(=O)(Nc1nccs1)c1ccc(S(=O)(=O)N2CC(Oc3ccccc3)C2)cc1F
[1]
  logD: 1.4
[2]
  IC50: 959 nM

## O=C(NCc1ccc(OC(F)(F)F)c(Cl)c1)c1ccc(S(=O)(=O)Nc2nccs2)c(F)c1
[8]
  pKa: 6.4
[27]
  Activity: Toxic
[28]
  Activity: inactive
[29]
  fraction unbound: 0.002
[11]
  clearance: 3.9 mL/min/kg
[12]
  IC50: 429 nM
[30]
  IC50: 1050 nM
[14]
  solubility: 12 µg/mL
[31]
  Activity: Toxic
[15]
  IC50: 12400 nM
[1]
  logD: 3.3
[17]
  microsomal CLint: < 8 µL/min/mg
[18]
  bioavailability: 58%
[19]
  IC50: 289 nM
[32]
  Ratio: 62
[33]
  IC50: 15800 nM
[20]
  IC50: 17700 nM
[34]
  fraction unbound: 0.002
[21]
  efflux ratio: 3.5
[35]
  Ratio: <= 15
[36]
  Activity: inactive
[37]
  Ratio: 12
[2]
  IC50: 11 nM
[23]
  Vd: 1.1 L/kg
[38]
  fraction unbound: < 0.002
[24]
  inhibition at 3 µM: 66%
[25]
  IC50: 20 nM
[39]
  Activity: Toxic
[26]
  inhibition at 3 µM: 66%

## O=C(c1ccc(S(=O)(=O)Nc2ncns2)c(F)c1)N1CCC(c2noc(-c3ccccc3C(F)(F)F)n2)CC1
[2]
  IC50: 1950 nM

## O=C(c1ccc(S(=O)(=O)Nc2ncns2)c(F)c1)N1CCC(c2ccnc(C(F)(F)F)n2)CC1
[2]
  IC50: 6680 nM

## O=S(=O)(Nc1nccs1)c1ccc(S(=O)(=O)N2CC[C@H](Oc3c(Cl)cccc3Cl)C2)cc1F
[1]
  logD: 2.6
[2]
  IC50: 945 nM

## O=S(=O)(Nc1nccs1)c1ccc(-c2nnc(Cc3ccc(C(F)(F)F)cc3)[nH]2)cc1
[2]
  IC50: 124 nM

## O=C(NCc1ccc(OC(F)(F)F)c(Cl)c1)c1ccc(S(=O)(=O)Nc2nccs2)cc1
[1]
  logD: 3.1
[2]
  IC50: 20 nM

## O=C(NCc1ccc(OC(F)(F)F)c(Cl)c1)c1ccc(S(=O)(=O)Nc2ncccn2)c(F)c1
[1]
  logD: 1.8
[2]
  IC50: 374 nM

## O=C(NCc1ccccc1)c1ccc(S(=O)(=O)Nc2nccs2)cc1
[2]
  IC50: 4450 nM

## O=S(=O)(Nc1ncns1)c1ccc(Oc2ccc(OC(F)(F)F)c(Cl)c2)cc1
[1]
  logD: 2.5
[2]
  IC50: 296 nM
